Results on 1 compound are retold here after ChEMBL document CHEMBL1129453, “3-amino-3,4-dihydro-2H-1-benzopyran derivatives as 5-HT1A receptor ligands and potential anxiolytic agents. 2. Synthesis and quantitative structure-activity relationship studies of spiro[pyrrolidine- and piperidine-2,3'(2'H)-benzopyrans]” (J Med Chem, 1996).

Structures are written as SMILES.

For the test, the species on record is Rattus norvegicus. The test can be described thus: Effect of enantiomeric compound on adenylate cyclase activity in rat hippocampus at 10e-7 M. The test is classed as functional. In outline: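 Rat hippocampal membranes incubated 20 min at 30 °C with forskolin 10 μM, [α-32P]ATP 0.1 μM and test compound. Activity measured as conversion to [32P]cAMP (nM/mg protein/20 min), given as % of control. Mean ± standard error of three determinations in two experiments; Student's t-test versus 100%, p < 0.05.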

`COc1cccc2c1CC1(CCCN1CCCCN1C(=O)CC3(CCCC3)CC1=O)CO2` (racemic): the Effect worked out at 80%.
